Tests used:
[1] = target: T1, NAD-dependent protein deacetylase sirtuin-1 (Homo sapiens, UniProt Q96EB6); experiment: Inhibition of human recombinant SIRT1 using Fluor de Lys-SIRT as substrate incubated for 60 mins prior to substrate addition measured after 60 mins by fluorimetric analysis
T1 sequence (Q96EB6 whole entry): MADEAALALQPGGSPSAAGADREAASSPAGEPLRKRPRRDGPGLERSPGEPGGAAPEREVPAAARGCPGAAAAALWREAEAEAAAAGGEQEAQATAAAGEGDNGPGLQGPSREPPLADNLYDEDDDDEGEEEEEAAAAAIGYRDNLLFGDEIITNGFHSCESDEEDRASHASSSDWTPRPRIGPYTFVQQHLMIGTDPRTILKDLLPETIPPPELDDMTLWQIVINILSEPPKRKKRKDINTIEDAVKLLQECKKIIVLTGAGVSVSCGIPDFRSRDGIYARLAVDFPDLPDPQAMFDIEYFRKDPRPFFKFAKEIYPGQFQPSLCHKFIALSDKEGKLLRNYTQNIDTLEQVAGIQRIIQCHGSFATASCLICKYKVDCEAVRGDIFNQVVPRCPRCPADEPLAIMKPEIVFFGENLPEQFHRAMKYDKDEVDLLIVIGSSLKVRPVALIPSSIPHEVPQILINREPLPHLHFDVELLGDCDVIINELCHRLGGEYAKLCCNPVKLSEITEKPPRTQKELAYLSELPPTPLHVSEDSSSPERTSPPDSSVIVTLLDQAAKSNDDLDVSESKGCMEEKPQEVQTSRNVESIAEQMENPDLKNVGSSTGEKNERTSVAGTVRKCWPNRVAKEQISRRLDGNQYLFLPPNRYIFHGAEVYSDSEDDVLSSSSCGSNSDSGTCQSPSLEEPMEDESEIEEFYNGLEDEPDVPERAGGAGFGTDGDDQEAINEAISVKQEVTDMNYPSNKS
Method in brief: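 Human recombinant SIRT1 run the same way: 60 min at 37 °C with 1 mM NAD⁺ and serial compound dilutions, then 25 μM Fluor de Lys-SIRT substrate for 60 min. Stopped with nicotinamide-containing Developer II and read 45 min later at ex 360/em 460 nm. IC₅₀ from logit regression of % inhibition vs control; means of ≥3 experiments.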

[2] = target: T2, NAD-dependent protein deacetylase sirtuin-3, mitochondrial (Homo sapiens, UniProt Q9NTG7); experiment: Inhibition of human recombinant SIRT3 using Fluor de Lys-SIRT as substrate incubated for 60 mins prior to substrate addition measured after 60 mins by fluorimetric analysis
T2 sequence (Q9NTG7 whole entry): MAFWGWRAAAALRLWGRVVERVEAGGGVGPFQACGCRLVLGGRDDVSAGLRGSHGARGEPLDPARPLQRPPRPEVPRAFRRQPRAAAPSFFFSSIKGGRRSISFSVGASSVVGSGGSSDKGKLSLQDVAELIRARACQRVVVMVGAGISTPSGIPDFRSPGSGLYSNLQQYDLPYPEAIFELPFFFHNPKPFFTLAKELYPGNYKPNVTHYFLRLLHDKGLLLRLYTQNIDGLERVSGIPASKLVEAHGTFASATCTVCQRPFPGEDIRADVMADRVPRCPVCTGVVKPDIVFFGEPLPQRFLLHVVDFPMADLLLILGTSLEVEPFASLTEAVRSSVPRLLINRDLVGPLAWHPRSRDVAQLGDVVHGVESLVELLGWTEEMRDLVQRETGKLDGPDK

[3] = target: Histone deacetylase 3 (Homo sapiens, UniProt O15379); experiment: Inhibition of HDAC3
[4] = target: Histone deacetylase 5 (Homo sapiens, UniProt Q9UQL6); experiment: Inhibition of HDAC5
[5] = target: T3, Protein deacetylase HDAC6 (Homo sapiens, UniProt Q9UBN7); experiment: Inhibition of HDAC6
T3 sequence (Q9UBN7 whole entry): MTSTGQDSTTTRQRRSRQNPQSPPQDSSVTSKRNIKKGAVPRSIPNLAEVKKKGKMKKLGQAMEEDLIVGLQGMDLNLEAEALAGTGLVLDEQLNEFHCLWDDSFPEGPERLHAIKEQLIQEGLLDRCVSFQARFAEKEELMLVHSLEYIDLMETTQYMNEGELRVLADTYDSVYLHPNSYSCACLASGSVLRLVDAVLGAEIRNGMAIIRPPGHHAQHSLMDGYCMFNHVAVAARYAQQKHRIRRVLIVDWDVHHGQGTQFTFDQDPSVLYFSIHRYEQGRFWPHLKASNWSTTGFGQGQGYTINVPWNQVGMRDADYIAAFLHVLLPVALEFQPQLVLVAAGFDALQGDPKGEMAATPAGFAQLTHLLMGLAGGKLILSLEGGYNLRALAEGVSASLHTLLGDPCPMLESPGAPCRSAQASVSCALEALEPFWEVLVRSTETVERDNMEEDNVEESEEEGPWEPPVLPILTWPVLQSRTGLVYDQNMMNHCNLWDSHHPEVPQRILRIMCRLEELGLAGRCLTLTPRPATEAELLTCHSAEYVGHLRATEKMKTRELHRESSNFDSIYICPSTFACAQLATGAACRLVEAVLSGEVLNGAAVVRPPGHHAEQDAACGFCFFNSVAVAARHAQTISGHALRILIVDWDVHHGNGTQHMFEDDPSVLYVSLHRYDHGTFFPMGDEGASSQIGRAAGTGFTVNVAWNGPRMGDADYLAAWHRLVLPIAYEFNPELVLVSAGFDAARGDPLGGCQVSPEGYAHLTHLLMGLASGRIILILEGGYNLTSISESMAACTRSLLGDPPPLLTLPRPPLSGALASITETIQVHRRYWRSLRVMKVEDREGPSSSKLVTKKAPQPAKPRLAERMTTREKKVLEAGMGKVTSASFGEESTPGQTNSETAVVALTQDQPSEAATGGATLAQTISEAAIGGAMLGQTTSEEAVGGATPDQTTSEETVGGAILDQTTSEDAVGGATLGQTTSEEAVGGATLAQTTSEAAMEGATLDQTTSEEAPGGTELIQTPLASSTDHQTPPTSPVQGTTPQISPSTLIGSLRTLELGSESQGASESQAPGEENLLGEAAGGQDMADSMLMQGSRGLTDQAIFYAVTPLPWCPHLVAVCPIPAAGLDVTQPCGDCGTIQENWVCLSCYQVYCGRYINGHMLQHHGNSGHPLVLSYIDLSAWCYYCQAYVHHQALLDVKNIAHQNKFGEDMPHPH

[6] = target: Histone deacetylase 9 (Homo sapiens, UniProt Q9UKV0); experiment: Inhibition of HDAC9
Chain of Histone deacetylase 9 (Q9UKV0 whole entry): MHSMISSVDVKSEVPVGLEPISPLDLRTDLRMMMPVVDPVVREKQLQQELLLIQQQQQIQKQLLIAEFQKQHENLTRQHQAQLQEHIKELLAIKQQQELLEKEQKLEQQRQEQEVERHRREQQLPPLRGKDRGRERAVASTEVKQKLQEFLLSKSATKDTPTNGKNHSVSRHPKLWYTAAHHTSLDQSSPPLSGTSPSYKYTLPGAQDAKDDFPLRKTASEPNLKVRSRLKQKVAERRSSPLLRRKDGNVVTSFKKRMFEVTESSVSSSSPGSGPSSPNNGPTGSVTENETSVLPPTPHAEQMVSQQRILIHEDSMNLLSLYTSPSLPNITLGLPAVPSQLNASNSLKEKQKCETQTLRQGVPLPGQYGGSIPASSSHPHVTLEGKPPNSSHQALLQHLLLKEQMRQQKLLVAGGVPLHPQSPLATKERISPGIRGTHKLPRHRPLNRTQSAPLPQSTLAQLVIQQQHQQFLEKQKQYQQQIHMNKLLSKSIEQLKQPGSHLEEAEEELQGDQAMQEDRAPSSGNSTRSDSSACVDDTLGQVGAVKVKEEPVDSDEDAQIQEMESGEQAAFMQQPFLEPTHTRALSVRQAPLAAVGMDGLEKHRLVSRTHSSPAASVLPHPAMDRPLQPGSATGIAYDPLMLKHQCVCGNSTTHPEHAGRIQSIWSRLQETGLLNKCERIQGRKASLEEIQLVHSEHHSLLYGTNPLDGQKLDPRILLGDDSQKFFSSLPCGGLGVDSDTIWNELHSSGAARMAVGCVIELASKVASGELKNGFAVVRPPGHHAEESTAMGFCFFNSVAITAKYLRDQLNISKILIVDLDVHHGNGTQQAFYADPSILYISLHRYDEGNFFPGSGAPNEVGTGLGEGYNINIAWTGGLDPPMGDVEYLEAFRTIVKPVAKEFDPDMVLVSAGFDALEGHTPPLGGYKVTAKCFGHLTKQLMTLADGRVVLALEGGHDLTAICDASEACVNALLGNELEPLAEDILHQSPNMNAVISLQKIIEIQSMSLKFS

Chain of Histone deacetylase 3 (O15379 whole entry): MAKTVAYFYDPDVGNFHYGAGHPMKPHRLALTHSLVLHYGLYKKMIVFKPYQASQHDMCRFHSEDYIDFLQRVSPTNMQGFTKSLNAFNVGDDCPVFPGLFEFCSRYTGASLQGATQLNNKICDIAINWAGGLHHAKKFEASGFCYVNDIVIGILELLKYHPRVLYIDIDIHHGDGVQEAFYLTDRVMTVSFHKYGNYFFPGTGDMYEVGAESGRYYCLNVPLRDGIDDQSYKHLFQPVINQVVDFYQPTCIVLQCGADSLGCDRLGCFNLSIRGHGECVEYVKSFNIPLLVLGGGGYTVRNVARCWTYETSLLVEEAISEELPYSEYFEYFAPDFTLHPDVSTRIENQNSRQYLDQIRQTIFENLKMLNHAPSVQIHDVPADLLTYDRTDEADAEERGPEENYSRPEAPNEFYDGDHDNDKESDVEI
Chain of Histone deacetylase 5 (Q9UQL6 whole entry): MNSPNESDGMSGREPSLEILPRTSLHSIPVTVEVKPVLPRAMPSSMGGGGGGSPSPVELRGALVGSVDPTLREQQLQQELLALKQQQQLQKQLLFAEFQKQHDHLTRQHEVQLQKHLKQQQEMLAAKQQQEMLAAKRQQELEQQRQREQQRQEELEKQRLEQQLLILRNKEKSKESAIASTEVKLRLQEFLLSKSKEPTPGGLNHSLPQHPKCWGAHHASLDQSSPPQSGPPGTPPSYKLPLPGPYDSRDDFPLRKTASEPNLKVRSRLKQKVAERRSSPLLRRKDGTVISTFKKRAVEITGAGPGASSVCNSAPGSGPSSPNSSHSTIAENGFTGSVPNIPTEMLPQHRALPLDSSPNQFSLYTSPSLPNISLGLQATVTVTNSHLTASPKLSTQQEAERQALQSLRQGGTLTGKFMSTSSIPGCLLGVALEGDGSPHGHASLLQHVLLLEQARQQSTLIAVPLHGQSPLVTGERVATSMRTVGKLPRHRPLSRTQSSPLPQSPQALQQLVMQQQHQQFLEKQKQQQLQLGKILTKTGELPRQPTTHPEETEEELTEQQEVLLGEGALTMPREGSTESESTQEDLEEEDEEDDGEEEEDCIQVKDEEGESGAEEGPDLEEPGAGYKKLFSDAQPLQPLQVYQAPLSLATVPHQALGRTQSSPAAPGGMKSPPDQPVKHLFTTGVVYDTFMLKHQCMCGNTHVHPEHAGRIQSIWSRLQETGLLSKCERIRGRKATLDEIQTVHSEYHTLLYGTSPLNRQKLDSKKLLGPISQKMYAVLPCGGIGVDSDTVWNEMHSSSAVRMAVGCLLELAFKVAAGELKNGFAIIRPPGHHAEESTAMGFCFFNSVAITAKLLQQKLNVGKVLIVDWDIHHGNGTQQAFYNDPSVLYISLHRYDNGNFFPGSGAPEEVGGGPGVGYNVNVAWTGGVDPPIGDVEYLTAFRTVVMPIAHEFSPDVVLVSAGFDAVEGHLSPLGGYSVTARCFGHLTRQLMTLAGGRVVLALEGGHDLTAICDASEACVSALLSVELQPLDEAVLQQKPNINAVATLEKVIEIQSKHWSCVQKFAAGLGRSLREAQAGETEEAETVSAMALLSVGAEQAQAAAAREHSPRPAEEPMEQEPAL

IC50 [1]: > 100 µM | IC50 [2]: > 300 µM | IC50 [3]: > 30 µM | IC50 [4]: > 30 µM | IC50 [5]: > 30 µM | IC50 [6]: > 30 µM
Structure (SMILES): NC(=O)c1ccccc1Nc1cccc(OCCc2ccccc2)c1

Source: ChEMBL document CHEMBL2150931, “Design, synthesis, and biological activity of a novel series of human sirtuin-2-selective inhibitors” (J Med Chem, 2012)
